From PubChem BioAssay
DENV2 CPE rescue: inhibitors of DENV2 cytopathic effect. DENV2-infected cells, cytopathic effect rescue, plate reader. CPE inhibition, % at 9.99 µM. 1.7% of 350,000 active. AID 651640; in the data active means CPE inhibition above about 20%, passing the limit was not always enough; tested in BHK-21 cells;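 further: 0% = median of neutral control wells and 100% = median of positive control wells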
HIV Env fusion: blocks HIV Env-driven cell-cell fusion | HeLa-JRFL Env/CEM21 cell fusion, luciferase | 1.1% of 360,000 active | inhibition, % at 12.3 µM;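 active means mean replicate inhibition score of at least 50 and every replicate individually at or above 50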;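 further: 0% = plate neutral controls and 100% = maraviroc near 300 nM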
rRNA inh HTS: inhibits bacterial ribosomal RNA function over humanized ribosomes | E. coli WT GFP vs humanized-ribosome RFP mutants, fluorescence, 24 h; hits give low values; DMSO median 0, no signal -100 | 1.6% of 350,000 active | AID 720706 | GFP signal change (wild-type ribosome), % (no concentration beside the values);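 active means significant combined selectivity score with lowered wild-type GFP, culture density cut under 30%, mutant RFP and density less affected; inactive means any of these conditions unmet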
PGC1a acetyl inh: modulators of PGC1a acetylation; inhibition, % at 15.6 µM; AID 651687; 0.17% of 350,000 active; U2OS PGC1a acetylation, AlphaScreen anti-acetyl-lysine; with virally co-expressed GCN5 acetyltransferase;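 active means every replicate shows inhibition of at least 40%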;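 further: 0% = neutral control wells and 100% = positive control wells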
PglD inh: PglD (C. jejuni) enzyme inhibition; purified PglD enzyme, DTNB colorimetric CoA detection; inhibition, % at 12.5 µM; 0.098% of 360,000 active; in the data active means inhibition above about 16%, passing the limit was not always enough
FN deposit inh: fibronectin deposition inhibition. AH1F fibroblasts, Alexa488-fibronectin deposition fluorescence, overnight. inhibition, % at 12.6 µM. 0.086% of 350,000 active. AID 743247;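 active means mean inhibition across replicates of 30% or more, regardless of how many single replicates reach that level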;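 further: positive control wells lacked labelled fibronectin entirely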
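test system = AH1F fibroblasts assembling fluorescent fibronectin matrix | quantity = 10000 AH1F cells per well | buffer or medium = DMEM plus 2% serum, read in PBS | doses = single dose, pinned | incubation = 1 h cell attachment, overnight exposure to compound and label | detection = fluorescence at 485 nm excitation, 525 nm emission | read-out basis = inhibition from reduced deposited-fibronectin fluorescence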
An asterisk follows results filed as active; ? = inconclusive; · = no result given; ! = not confirmed by another sample; [ ] = another dose, or the depositor's remark. An excerpt weighted towards active compounds, which were near 3.5% of everything screened.

SMILES	DENV2 CPE rescue	HIV Env fusion	rRNA inh HTS	PGC1a acetyl inh	PglD inh	FN deposit inh
N#Cc1c(NC(=O)c2ccccc2Cl)n(Cc2ccccc2)c2nc3ccccc3nc12	8	20	-17*	·	·	-3
CCN(C[C@H]1N[C@@](C)(C(=O)OC)[C@H]2C(=O)N(Cc3ccccc3)C(=O)[C@@H]12)C(=O)Nc1ccc(C)cc1	-2	79*	22	2	-2	0
Cc1ccc(S(=O)(=O)N[C@H]2CC[C@@H](CCNC(=O)C3CCCCC3)O[C@@H]2CO)cc1	2	-1[16.7 µM]	-2	-4	-2	·
C[C@H](CO)N1C[C@H](C)[C@@H](CN(C)C(=O)Nc2ccccc2)Oc2c(NS(=O)(=O)c3ccccc3)cccc2C1=O	25*!	-35[16.7 µM]	-2	16	3	-1
C[C@H](CO)N1C[C@H](C)[C@@H](CN(C)S(=O)(=O)c2cccs2)Oc2ccc(NC(=O)CCCCCC(=O)Nc3ccccc3N)cc2C1=O	25*	·	-1	-3	2	·
O=C(c1ccccc1F)N1C[C@@H]2O[C@H](CNS(=O)(=O)c3ccccc3)CC[C@@H]21	61*	·	·	·	·	·
C[C@@H]1CN([C@H](C)CO)C(=O)c2cc(NC(=O)C3CCCCC3)ccc2O[C@@H]1CN(C)Cc1ccc(C(=O)O)cc1	2	·	6	5	-2	·
C[C@@H]1CN([C@H](C)CO)C(=O)c2cccc(NS(=O)(=O)c3ccccc3)c2O[C@@H]1CN(C)Cc1ccc(Oc2ccccc2)cc1	-3	21[16.7 µM]	-3	-8	-2	·
CSc1ccccc1NC(=O)Nc1cccc(Cl)c1	-5	·	-28*	1	4	·
O=C(Nc1nc(-c2cc3ccccc3o2)cs1)c1ccc(S(=O)(=O)N2CCCC2)cc1	-2	57*	13	-9	-1	-2
CS(=O)(=O)c1ccc(Cl)c(NC(=O)CN2CCCC2c2ccc3c(c2)OCCCO3)c1 (stereo not drawn)	1	61*	·	2	0	-6
N#Cc1cc(C(=O)c2cc(F)ccc2O)cn(Cc2ccccc2)c1=O	4	16	-24*	5	·	-8
CO[C@@H]1CN(C)C(=O)c2cc(NC(=O)Nc3cccc(F)c3)ccc2OC[C@@H](C)N(C)C[C@H]1C	5	26[16.7 µM]	1	-3	1	-4
CC(C)CC#Cc1ccc([C@@H]2[C@@H](CO)N3C(=O)CN(C(=O)NC4CCCC4)C[C@@H]23)cc1	?	·	-47	-4	·	-9
C[C@H]1CN([C@@H](C)CO)C(=O)c2cc(NS(=O)(=O)c3ccccc3)ccc2O[C@H]1CN(C)C(=O)Nc1ccc(F)cc1	-3	-14[16.7 µM]	2	-1	5	·
C=CCN1C(=O)c2ccccc2Sc2ccc(C(=O)NCC(OC)OC)cc21	29*	8	-1	3	-3	4
C[C@@H]1C(=O)N[C@@H](c2ccccc2)CC=CC[C@H](C)Oc2ccccc2C(=O)N1C (mixture of isomers)	·	·	-7	·	·	3
COCC(=O)N1CC2(CN(C(=O)CN3CCOCC3)C2)c2c([nH]c3cc(OC)ccc23)[C@H]1CO	-13	·	3	6	·	·
CCCCCn1c(C(C)NC(=O)CCC)nc2ccccc21 (stereo not drawn)	0	74*	·	·	-1	1
C[C@@H]1CN([C@H](C)CO)C(=O)c2cccc(NS(=O)(=O)c3cn(C)cn3)c2O[C@@H]1CN(C)C(=O)Nc1ccccc1	10	4[16.7 µM]	3	5	-5	·
C[C@H]1CCCCO[C@H](CN(C)C(=O)NC2CCCCC2)[C@@H](C)CN([C@@H](C)CO)C(=O)c2cc(NS(=O)(=O)c3ccc(F)cc3)ccc2O1	24*	-17[16.7 µM]	-1	9	0	3
COc1cccc(OC)c1OCCCCc1c(C)n[nH]c1C	·	-1	-24*	·	·	-11
O=C(C[C@H]1CC[C@@H]2[C@H](COC[C@H](O)CN2S(=O)(=O)c2ccccc2Cl)O1)NCc1ccccc1Cl	3	·	-1	8	2	-3
COc1ccc(-c2ccc([C@H]3[C@H](C#N)N[C@H]3CO)cc2)cc1	-8	-9[16.7 µM]	-5	-10	-2	-10
O=C(N/N=C/C1CC=CCC1)c1ccc(Cl)cc1O (stereo not drawn)	-2	-14	-29*	-7	0	3
SMILES	DENV2 CPE rescue	HIV Env fusion	rRNA inh HTS	PGC1a acetyl inh	PglD inh	FN deposit inh
CCCN1C[C@H](C)[C@@H](OC)CN(C)C(=O)c2cc(NC(=O)Nc3ccccc3F)ccc2OC[C@H]1C	29*	18[16.7 µM]	1	9	1	13
COc1cccc(CNC(=O)C[C@H]2CC[C@@H]3[C@H](COc4ccc(NC(C)=O)cc4C(=O)N3C)O2)c1	1	-69[16.7 µM]	1	-4	-2	-14
COc1ccc2c3c(n(C)c2c1)[C@H](CO)N(Cc1cccc(F)c1)CC31CN(C(=O)Cc2ccccc2)C1	-2	·	-5	-19	·	·
O=C(C[C@@H]1CC[C@@H]2[C@H](COC[C@H](O)CN2C(=O)c2ccccc2)O1)NC1Cc2ccccc2C1	2	·	0	7	-1	-17
Cc1ccc(F)cc1C(=O)N1CCCCC1c1cc(C(=O)NC(C)C)no1 (stereo not drawn)	56*	-3	18	-9	-3	-1
COc1ccc(C(=O)Nc2ccccc2C(=O)O)cc1NC(=O)C(c1ccccc1)c1ccccc1	3	1	-36*	·	·	15
C/C=C/c1ccc([C@@H]2[C@H](CO)N3CCCCN(S(=O)(=O)c4ccccc4)C[C@@H]23)cc1	10	·	10	-5	0	·
C[C@H](CO)N1C[C@H](C)[C@H](CN(C)C(=O)Nc2ccc(C(F)(F)F)cc2)OCc2cnnn2CCCC1=O	-15	2	-11*!	3	2	6
O=C(C[C@@H]1CC[C@H]2[C@@H](COC[C@@H](O)CN2C(=O)c2ccc(F)cc2)O1)NC1Cc2ccccc2C1	-2	67*[16.7 µM]	3	22	0	-5
Cc1noc(C)c1NC(=O)Nc1ccc2c(c1)C(=O)N([C@H](C)CO)C[C@@H](C)[C@@H](CN(C)S(=O)(=O)c1c(C)noc1C)O2	8	8[16.7 µM]	2	3	-3	-8
CCCCCC(=O)N1C[C@H](n2cc(COC(=O)c3ccccc3)nn2)[C@@H](O)C[C@@H]1c1ccc(Cl)cc1	53*	-148	1	-8	3	-5
C[C@@H]1CN([C@@H](C)CO)C(=O)Cc2cc(NS(=O)(=O)c3ccccc3)ccc2O[C@H]1CN(C)C(=O)NC1CCCCC1	-2	·	5	-1	1	·
CCCCCCCCN1[C@@H](CC(C)=O)c2cc(C(F)(F)F)ccc2S1(=O)=O	?	61*	-2	1	-4	-23
CN(Cc1cncnc1)C[C@@H]1N[C@H](CO)[C@@H]1c1ccc(-c2ccc(C#N)cc2)cc1	8	·	-2	·	·	1
COc1cccc(-c2cn(CC[C@@H]3CC[C@@H](NC(C)=O)[C@H](CO)O3)nn2)c1	·	-13[16.7 µM]	-2	-41	4	·
C[C@H](CO)N1C[C@H](C)[C@@H](CN(C)Cc2ccc(Oc3ccccc3)cc2)Oc2c(NS(=O)(=O)c3ccc(F)cc3)cccc2C1=O	39*	·	0	-1	·	·
Cc1ccc(OCCN2CCN(c3ncnc4sc(C)c(C)c34)CC2)cc1	·	85*	·	8	3	6
